According to PMC6136146 (Clinical genitourinary cancer, 2018):
“Also recorded” adds a separate entry of the source. Numbered stars: 1 amine (or outer) side, 2 acyl side, 3 side chain; on linkers, the order of the positions; unused ones are H or OH. Square brackets hold non-standard residues; d marks the D form. Side chains are listed from the residue outwards. Peptide text beside a SMILES is read from it. * marks the point of attachment. Ethylenediamine = C(CN[*:2])N[*:1]; Hyp = O=C(O)[C@@H]1C[C@@H](O)CN1; Phg = N[C@H](C(=O)O)c1ccccc1; CO = O=C([*:1])[*:2]; Bn = c1ccc(C*)cc1

Columns and labels:
[1] = tested on: patients with metastatic castrate-resistant prostate cancer (mCRPC); test: Phase I dose escalation: dose-limiting toxicity, MTD and toxicities; format: in vivo, human
[2] = Pasireotide pharmacokinetics, radioimmunoassay with I-125-pasireotide; format: in vivo, human; settings: intramuscular every 28 days
In short: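 Competitive radioimmunoassay on patient samples: samples or standards incubated with I-125-pasireotide tracer and antiserum; immune complexes captured on anti-rabbit-coated magnetic beads, unbound fraction washed away, bound radioactivity read in gamma counter. Dosing: long-acting IM injection every 28 days at 40, 60 or 80 mg, with docetaxel 75 mg/m2 IV every 21 days and prednisone 5 mg orally twice daily.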

[3] = tested on: sst2; settings: extremely high affinity compared to octreotide; cited from earlier work
[4] = tested on: sst3; settings: extremely high affinity compared to octreotide; cited from earlier work
[5] = tested on: sst5; settings: extremely high affinity compared to octreotide; cited from earlier work
[6] = tested on: PC3 cells; settings: cited from earlier work
[7] = tested on: DU145 cells; settings: cited from earlier work
[8] = tested on: sst1; settings: extremely high affinity compared to octreotide; cited from earlier work
[9] = Docetaxel pharmacokinetics; format: in vivo, human; settings: docetaxel 75 mg/m2 intravenously, coadministration of SOM230; single-agent docetaxel PK not done
[10] = tested on: mCRPC; settings: no different between the 2 arms; cited from earlier work
[11] = 60 mg dose level, 12 patients evaluated, number of patients

Compound: NCCCC[C@@H]1NC(=O)[C@@H](Cc2c[nH]c3ccccc23)NC(=O)[C@H](c2ccccc2)NC(=O)[C@@H]2C[C@@H](OC(=O)NCCN)CN2C(=O)[C@H](Cc2ccccc2)NC(=O)[C@H](Cc2ccc(OCc3ccccc3)cc2)NC1=O [Pasireotide] (cyclo([Hyp]([CO-Ethylenediamine])[Phg][dW]KY(Bn)F))
- Dehydration, Grade 1 [1, 11]: 0 n
- Dehydration, Grade 2 [1, 11]: 0 n
- Dehydration, Grade 3 [1, 11]: 1 n
- Dehydration, Grade 4 [1, 11]: 0 n
- Diarrhea, Grade 1 [1, 11]: 2 n
- Diarrhea, Grade 2 [1, 11]: 1 n
- Diarrhea, Grade 3 [1, 11]: 0 n
- Diarrhea, Grade 4 [1, 11]: 0 n
- Dry Mouth, Grade 1 [1, 11]: 1 n
- Dry Mouth, Grade 2 [1, 11]: 0 n
- Dry Mouth, Grade 3 [1, 11]: 0 n
- Dry Mouth, Grade 4 [1, 11]: 0 n
- Electrocardiogram QT Corrected Interval Prolong, Grade 1 [1, 11]: 0 n
- Electrocardiogram QT Corrected Interval Prolong, Grade 2 [1, 11]: 1 n
- Electrocardiogram QT Corrected Interval Prolong, Grade 3 [1, 11]: 0 n
- Electrocardiogram QT Corrected Interval Prolong, Grade 4 [1, 11]: 0 n
- Hyperglycemia, Grade 1 [1, 11]: 0 n
- Hyperglycemia, Grade 2 [1, 11]: 0 n
- Hyperglycemia, Grade 3 [1, 11]: 3 n
- Hyperglycemia, Grade 4 [1, 11]: 0 n
- Hyperkalemia, Grade 1 [1, 11]: 0 n
- Hyperkalemia, Grade 2 [1, 11]: 1 n
- Hyperkalemia, Grade 3 [1, 11]: 0 n
- Hyperkalemia, Grade 4 [1, 11]: 0 n
- Hypertension, Grade 1 [1, 11]: 0 n
- Hypertension, Grade 2 [1, 11]: 0 n
- Hypertension, Grade 3 [1, 11]: 2 n
- Hypertension, Grade 4 [1, 11]: 0 n
- Hyponatremia, Grade 1 [1, 11]: 0 n
- Hyponatremia, Grade 2 [1, 11]: 0 n
- Hyponatremia, Grade 3 [1, 11]: 1 n
- Hyponatremia, Grade 4 [1, 11]: 0 n
- Hypophosphatemia, Grade 1 [1, 11]: 0 n
- Hypophosphatemia, Grade 2 [1, 11]: 0 n
- Hypophosphatemia, Grade 3 [1, 11]: 3 n
- Hypophosphatemia, Grade 4 [1, 11]: 0 n
- Hypotension, Grade 1 [1, 11]: 0 n
- Hypotension, Grade 2 [1, 11]: 0 n
- Hypotension, Grade 3 [1, 11]: 1 n
- Hypotension, Grade 4 [1, 11]: 0 n
- Injection Site Reaction, Grade 1 [1, 11]: 1 n
- Injection Site Reaction, Grade 2 [1, 11]: 0 n
- Injection Site Reaction, Grade 3 [1, 11]: 0 n
- Injection Site Reaction, Grade 4 [1, 11]: 0 n
- Rash Acneiform, Grade 1 [1, 11]: 1 n
- Rash Acneiform, Grade 2 [1, 11]: 0 n
- Rash Acneiform, Grade 3 [1, 11]: 0 n
- Rash Acneiform, Grade 4 [1, 11]: 0 n
- Urinary Frequency, Grade 1 [1, 11]: 1 n
- Urinary Frequency, Grade 2 [1, 11]: 0 n
- Urinary Frequency, Grade 3 [1, 11]: 0 n
- Urinary Frequency, Grade 4 [1, 11]: 0 n
- Grade 4 or 5 toxicities ([1]; 60 mg dose, twelve patients evaluated): None of the patients experienced Grade 4 or 5 toxicities
- Dose-limiting toxicities observed ([1]; 80-mg dose level of pasireotide): Grade 4 hyperglycemia unresponsive to therapy and Grade 4 neutropenia lasting for > 7 days in 1 patient each; also recorded: One patient had Grade 4 amylase elevation and the other had Grade 3 hyperglycemia requiring hospitalization
- Hospitalizations because of hyperglycemia probably or definitely related to SOM230 ([1]; in vivo): Three
- Steady state established in most patients [2]: ≤ 57 days
- Binding to sst2 [3]: binds
- Binding to sst3 [4]: binds
- Binding to sst5 [5]: binds
- Growth factor secretion in PC3 cells [6]: reduced secretion of stem cell factor and platelet-derived growth factor
- Growth factors in DU145 cells [7]: decreased transforming growth factor-β and basic fibroblast growth factor
- Binding to sst1 [8]: binds

Compound: CC(=O)O[C@@]12CO[C@@H]1C[C@H](O)[C@@]1(C)C(=O)[C@H](O)C3=C(C)[C@@H](OC(=O)[C@H](O)[C@@H](NC(=O)OC(C)(C)C)c4ccccc4)C[C@@](O)([C@@H](OC(=O)c4ccccc4)[C@H]21)C3(C)C [Docetaxel]
- Docetaxel clearance compared with the data reported in the literature [9]: 3- to 4 fold higher

Compound: C[C@]12CC[C@@H]3c4ccc(OC(=O)N(CCCl)CCCl)cc4CC[C@H]3[C@@H]1CC[C@@H]2O [estramustine]
- Median OS [10]: 18 months
